Data reported in paper PMC4574835 (British Journal of Clinical Pharmacology, 2015).

Experiments:
[1] = Population PK model; format: in vivo, human
[2] = tested on: organic cation transporter, OCT2; conditions: cited from earlier work
[3] = Individual predicted steady-state PK parameters; format: in vivo, human; conditions: for Tmax / AUC / Cmax: human, plasma, oral; for AUC: AUC(0-τ); for AUC / Cmax / Cτ: steady state
How it was run: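 Individual parameters were empirical Bayes estimates from the final population model, using each subject's actual dose after repeat dosing. AUC(0-τ) was Dose/([CL/F_i]/F). Cmax, tmax and Cτ came from simulated steady-state concentration–time profiles using individual parameters, assuming no inter-occasion variability and zero residual variability. Summary statistics were computed.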

[4] = Exploratory PK-PD relationship, safety endpoints; format: in vivo, human; conditions: AUC(0-τ), Cmax and Cτ; except serum creatinine and CRCL
How it was run: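 This was an exploratory graphical analysis in phase 2b/3 treatment-naive patients. Individual predicted steady-state Cτ, Cmax and AUC(0-τ) came from the final population model, using actual doses and assuming no inter-occasion variability. They were plotted against change from baseline in serum creatinine, creatinine clearance, urine albumin:creatinine ratio, ALT and total bilirubin, both as maximal change over 48 weeks and as change at week 48.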

[5] = tested on: viral strains harboring major integrase resistance mutations selected for by raltegravir and elvitegravir; conditions: in vitro; mutations selected for by RAL and EVG; cited from earlier work
[6] = NONMEM point estimate, inter-individual variability
[7] = NONMEM point estimate, listed as DTG
[8] = 10 mg, ING111521, 10 mg once daily, geometric mean (95% CI)
[9] = 10 mg, SPRING-1, 10 mg once daily, geometric mean (95% CI)
[10] = 50 mg, ING111521, 50 mg once daily, geometric mean (95% CI)
[11] = 50 mg, SPRING-2, 50 mg once daily, geometric mean (95% CI)

C[C@@H]1CCO[C@H]2Cn3cc(C(=O)NCc4ccc(F)cc4F)c(=O)c(O)c3C(=O)N12 [dolutegravir, Dolutegravir]
ALAG (absorption lag-time) ([1]; NONMEM point estimate): 0.263 h | ka (absorption rate constant) ([1]; NONMEM point estimate): 2.24 h^–1 | F ∼ 10 mg ([1]; NONMEM point estimate, factor on F for 10 mg dose): 1.24 | F ∼ GENDER ([1]; NONMEM point estimate, factor on F for females): 1.21 | ω^2V (variance of random effect of V/F) [1, 6]: 0.0188 | ω^2ka (variance of random effect of ka) [1, 6]: 0.224 | ALAG (absorption lag-time) [1, 7]: 0.263 (0.0942, 0.432) h | ka (absorption rate constant) [1, 7]: 2.24 (1.56, 2.92) h^–1 | V/F ∼ WT ([1]; NONMEM point estimate, power coefficient (WT/70)): 0.768 | σ^2prop (proportional residual error) ([1]; NONMEM point estimate, residual variability): 0.0704 | CL/F range over age in analysis population ([1]; age 18–68 years): 0.772–0.998 l h^–1 | ALAG ([1]; bootstrap median, 1000 runs): 0.262 h | CL/F ([1]; bootstrap median, 1000 runs): 0.901 l h^–1 | F ∼ 10 mg ([1]; bootstrap median, 1000 runs): 1.24 | F ∼ GENDER ([1]; bootstrap median, 1000 runs): 1.21 | V/F ([1]; bootstrap median, 1000 runs): 17.4 L | V/F ∼ WT ([1]; bootstrap median, 1000 runs): 0.774 | ka ([1]; bootstrap median, 1000 runs): 2.21 h^–1 | σ^2prop ([1]; bootstrap median, 1000 runs): 0.0698 | ω^2CL ([1]; bootstrap median, 1000 runs): 0.0539 | ω^2V ([1]; bootstrap median, 1000 runs): 0.0182 | ω^2ka ([1]; bootstrap median, 1000 runs): 0.217 | Increase in CL/F for study ING111521 ([1]; compared with SPRING-1 and SPRING-2): 35% | Oral bioavailability (F) higher in female subjects ([1]; compared with males, mean): 21% | Vd/F ([1]; human, plasma, oral): 17.4 L | Apparent clearance higher in current smokers ([1]; vs non-current smokers, mean): 16% | CL/F range over weights in analysis population ([1]; weight 39–135 kg): 0.697–1.20 l h^–1 | V/F range over weights in analysis population ([1]; weight 39–135 kg): 11.1 to 28.8 L | Inhibition of OCT2 [2]: known to inhibit | Tmax [3]: ~2 h | Tmax ([3]; 10 mg): 1.66 h | AUC [3, 8]: 9330 ng·h/mL | AUC [3, 9]: 14300 ng·h/mL | Cmax [3, 8]: 691 ng/mL | Cmax [3, 9]: 957 ng/mL | Tmax ([3]; 50 mg): 1.94 h | AUC [3, 10]: 41300 ng·h/mL | AUC ([3]; 50 mg, SPRING-1, 50 mg once daily, geometric mean (95% CI)): 53800 ng·h/mL | AUC [3, 11]: 53600 ng·h/mL | Cmax [3, 10]: 2940 ng/mL | Cmax [3, 11]: 3690 ng/mL | Cτ ([3]; 50 mg once daily, three studies pooled (n = 449), geometric mean): 1.11 µg ml^–1 | Cτ ([3]; ING111521, 10 mg once daily, geometric mean (95% CI)): 0.168 (0.136, 0.208) µg ml^–1 | Cτ ([3]; ING111521, 50 mg once daily, geometric mean (95% CI)): 0.785 (0.689, 0.895) µg ml^–1 | Cτ ([3]; SPRING-1, 10 mg once daily, geometric mean (95% CI)): 0.311 (0.281, 0.345) µg ml^–1 | Cτ ([3]; SPRING-1, 25 mg once daily, geometric mean (95% CI)): 0.530 (0.462, 0.609) µg ml^–1 | Cτ ([3]; SPRING-1, 50 mg once daily, geometric mean (95% CI)): 1.17 (1.04, 1.33) µg ml^–1 | Cτ ([3]; SPRING-2, 50 mg once daily, geometric mean (95% CI)): 1.10 (1.05, 1.15) µg ml^–1 | Relationship between DTG exposure and the safety endpoints [4]: No relationship | Activity against viral strains harboring major integrase resistance mutations [5]: retains activity
